This is a sample that favours compounds with a hit; in the whole collection about 1.5% have one here.
HNF4A DNA FP: change in binding of human HNF4 alpha to DNA; AID 1224865; activity change, % at 10 µM; 360,000 compounds, 0.3% hits; P41235; HNF4a-FITC DNA binding, fluorescence polarization, 1 h; in the data active means activity change above about 30%, passing the limit was not always enough
LANA-H2A inh: blocks KSHV LANA binding to histone H2A/H2B. cell-free LANA-H2A/H2B peptide, fluorescence polarization. inhibition, % (no concentration beside the values). 320,000 compounds, 0.6% hits; in the data active means inhibition mostly above about 10%, no sharp cut-off; inactive means mostly below about 6.7%
ZTA counter: blocks Epstein-Barr virus ZTA, an EBNA-1 counter-screen. 320,000 compounds, 0.15% hits. ZTA-DNA binding, fluorescence polarization. inhibition, % at 11 µM. P03206; in the data active means inhibition above about 33%
CSN inh: inhibitors of human CSN-mediated cullin deneddylation. inhibition, % at 12.5 µM. AID 651999. Q92905. 360,000 compounds, 0.38% hits. Purified CSN, SCF-Nedd8-OG deneddylation, fluorescence polarization;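 active means pattern-corrected inhibition above about 35%, with an unprinted fluorescence ratio check between 0.5 and 1.5, limit read from the data, passing the limit was not always enough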;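 further: 0% = enzyme with substrate and 100% = substrate without enzyme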
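assay system = purified human Csn5 enzyme expressed in HEK293T cells | amount = 0.24 nM enzyme | buffer or medium = Tris/NaCl/DTT buffer, pH 7.5 | reagent = 10 nM SCFSkp2-Nedd8OG | compound = one concentration, 12.5 µM, 0.25% DMSO | times = 90 min reaction at room temperature | signal = FP | read-out basis = % inhibition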
EBNA-1 inh: blocks EBNA-1 binding to DNA | EBNA-1 DNA binding, fluorescence polarization | inhibition, % at 14.8 µM | 300,000 compounds, 0.34% hits; in the data active means inhibition above about 28%
A1 inh: inhibitors of the anti-apoptotic protein A1, read as caspase activation. MEF A1-2A-BIM cells, Caspase-Glo 3/7 luminescence, 3 h; percent of clofoctol response, vehicle zero. 330,000 compounds, 0.066% hits. AID 2462. caspase activation, % (test concentration not listed);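 active means over half of replicate activation scores above 10%, or exactly half above 10 with the replicate mean above 10; inconclusive means replicate mean below 10 yet half the replicates above 10; inactive means over half of replicates below 10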
The depositor's hits bear a star.

For CCOC(=O)C1=CCN(S(=O)(=O)c2ccccc2)C1c1ccc(C)cc1 (stereo not drawn) the results were HNF4A DNA FP -7 and CSN inh -2.
For Cc1ccccc1Cn1ccc(NC(=O)c2cnn3c2NC(c2ccccc2)CC3C(F)(F)F)n1 (stereo not drawn) the results were HNF4A DNA FP 1, LANA-H2A inh active, ZTA counter 15, CSN inh 6, EBNA-1 inh 0 and A1 inh 0.
For COc1ccc(C(=O)N/N=C/c2sc3ccccc3c2O)cc1 the results were HNF4A DNA FP 126, LANA-H2A inh active, ZTA counter 11, CSN inh 104, EBNA-1 inh 8 and A1 inh -1.
Screening COc1ccc(NC(=O)COC(=O)C23CC4CC(CC(Cl)(C4)C2)C3)c(OC)c1 returned HNF4A DNA FP 1, LANA-H2A inh 171*, ZTA counter -12, CSN inh 1, EBNA-1 inh -7 and A1 inh 0.
Screening CN1c2ccccc2C(C)(C)C12C=Cc1cc(O)ccc1O2 (stereo not drawn) returned HNF4A DNA FP 35*, LANA-H2A inh 2, ZTA counter 5, CSN inh 26, EBNA-1 inh 10 and A1 inh 0.
`O=S(=O)(c1ccc(Br)s1)N1CCN(c2ccccc2)CC1` gave HNF4A DNA FP 32*, LANA-H2A inh -11, ZTA counter -14, CSN inh -3, EBNA-1 inh 0 and A1 inh 0.
Screening Nc1c(C(=O)O)sc2nc(-c3ccccc3)cc(-c3ccc(F)cc3)c12 returned HNF4A DNA FP 35*, LANA-H2A inh 0, ZTA counter -6, CSN inh 8, EBNA-1 inh 1 and A1 inh 0.
For CCOC(=O)CC[C@H](NC(=O)Cn1cnc(C(=O)Nc2ccc(C)c(C)c2)n1)C(=O)OCC the results were HNF4A DNA FP 0 and CSN inh 3.
Screening CC1CCC2(CC1)NC(=O)N(CC(=O)NC1CCCCC1C)C2=O (stereo not drawn) returned HNF4A DNA FP 2, LANA-H2A inh 0, CSN inh -4 and A1 inh 1.
For Cc1ccc(C2CC(=O)C=C(Nc3ccc(Cl)cc3)C2)cc1 (stereo not drawn) the results were HNF4A DNA FP 35*, LANA-H2A inh 0, ZTA counter -11, CSN inh 3, EBNA-1 inh -3 and A1 inh 1.
Screening NS(=O)(=O)c1ccc(CCNC(=O)CNC(=O)c2ccc(Br)o2)cc1 returned HNF4A DNA FP 2, LANA-H2A inh 23*, ZTA counter 0, CSN inh 0 and A1 inh 1.
O=C(COC(=O)COc1ccc(Cl)cc1Br)NC1CCCCCC1 was read as HNF4A DNA FP -2, LANA-H2A inh -4, ZTA counter 0, CSN inh 1 and A1 inh 0.
CCN(CC)C(=O)Cn1nc(-c2ccncc2)nc1SCC(=O)Nc1ccc(OC)cc1 was read as HNF4A DNA FP -1, LANA-H2A inh -5, ZTA counter 4, CSN inh -1, EBNA-1 inh -16 and A1 inh 1.
Cc1cc(=O)[nH]c(N)n1 was read as HNF4A DNA FP -1, LANA-H2A inh 13*, ZTA counter -18, CSN inh -5, EBNA-1 inh -2 and A1 inh -1.
`FC(F)Oc1ccc(NC(=S)NNc2ccnc3cc(Cl)ccc23)cc1` gave HNF4A DNA FP 39, LANA-H2A inh 2, ZTA counter -3, CSN inh 11, EBNA-1 inh -3 and A1 inh 1.
For CCOc1ccc(C(=O)C(C)OC(=O)c2nc(Cl)ccc2Cl)cc1 (stereo not drawn) the results were HNF4A DNA FP 1, LANA-H2A inh -3, ZTA counter -3, CSN inh 0, EBNA-1 inh -6 and A1 inh 0.
Screening COc1cc(OC)cc(-c2cc3ccccc3c(=O)o2)c1 returned HNF4A DNA FP -1, LANA-H2A inh 70*, CSN inh -2 and A1 inh -2.
For Cc1ccc2c(c1)C1C=CCC1C(C(=O)O)N2 (stereo not drawn) the results were ZTA counter 28, EBNA-1 inh 45* and A1 inh 0.
`COC(=O)c1cnn(-c2nc(-c3ccccc3)cs2)c1N` gave HNF4A DNA FP 0, LANA-H2A inh -1, ZTA counter 12, CSN inh 3, EBNA-1 inh 22 and A1 inh -2.
Cc1ccc(N(C(C)C(=O)Nc2c(C)n(C)n(-c3ccccc3)c2=O)S(C)(=O)=O)cc1C (stereo not drawn) was read as HNF4A DNA FP 4, LANA-H2A inh -1, ZTA counter 12, CSN inh -2, EBNA-1 inh -13 and A1 inh -1.
For CCn1c(NC(=O)C(C)C)c2ccccc2nc1=O the results were HNF4A DNA FP -1, LANA-H2A inh 11*, ZTA counter 0, CSN inh 1, EBNA-1 inh -4 and A1 inh 0.
Cc1onc(-c2ccccc2Cl)c1C(=O)NCc1ccco1 was read as HNF4A DNA FP -12, LANA-H2A inh 0, ZTA counter -6, CSN inh 49*, EBNA-1 inh 9 and A1 inh 0.
CCOC(=O)C1=C(C)N=c2s/c(=C\c3ccc(OCC(=O)O)cc3)c(=O)n2C1c1ccc(Cl)cc1 (stereo not drawn) was read as HNF4A DNA FP 6, LANA-H2A inh -5, CSN inh 32 and A1 inh -2.
Screening C[C@H](CO)N1C[C@H](C)[C@@H](CN(C)S(=O)(=O)c2ccc(F)cc2)Oc2c(NC(=O)Nc3ccc(C(F)(F)F)cc3)cccc2C1=O returned HNF4A DNA FP 0, LANA-H2A inh -3, CSN inh -3 and A1 inh 0.
For O=C(NS(=O)(=O)Oc1ccc(Cl)cc1)OC[C@@H]1CCCN2CCCC[C@H]12 the results were HNF4A DNA FP -1, LANA-H2A inh 3, ZTA counter -3, CSN inh -17, EBNA-1 inh -2 and A1 inh 1.
`CCn1cc(C(=S)N2CCC(C(N)=O)CC2)c2ccccc21` gave HNF4A DNA FP 5, LANA-H2A inh -1, ZTA counter 4, CSN inh -7, EBNA-1 inh 6 and A1 inh 0.
`CC1(C)Cc2ccccc2C2CC(O)C(=O)N21` (stereo not drawn) gave HNF4A DNA FP 35*, LANA-H2A inh 0, ZTA counter -6, CSN inh 1, EBNA-1 inh -13 and A1 inh 0.
For Cc1cccc(C)c1NC(=O)C(CCc1ccccc1)N1CCC(c2ccccc2)CC1 (stereo not drawn) the results were HNF4A DNA FP -3 and CSN inh 2.

Screening results from PubChem BioAssay.
